ChEMBL document CHEMBL4689842, “EUbOPEN Chemogenomics Library wave 1” (2021)

Experiments:
[1] = tested on: U2OS; assay: Incucyte cell viability with U2OS; assay type: toxicity, cell-based; conditions: human, 10 µM, compound concentration 10 uM; further: filed as whole numbers so only -1 and 0 and 1 occur
[2] = tested on: U2OS; assay: Multiplex assay against U2OS; assay type: toxicity, cell-based; conditions: human
Method in brief: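 Per cents of healthy-nucleus cells form the tubulin, mitochondrial-mass and membrane-permeability phenotype values. Live cells were stained at seeding with Hoechst33342, BioTracker Green Microtubule Cytoskeleton Dye, MitoTracker Red and Annexin V Alexa Fluor 680. After compound addition they were imaged on a CQ1 microscope at 37°C and 5% CO2, and CellPathfinder machine-learning gating split them into Hoechst high-intensity objects or normal cells, normal cells into healthy, pyknosed or fragmented nuclei, and pyknosed cells into mitotic or apoptotic.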

[3] = 12 h, 1 µM, compound concentration 1 uM, replicate 1
[4] = 12 h, 1 µM, compound concentration 1 uM, replicate 2
[5] = 12 h, 10 µM, compound concentration 10 uM, replicate 1
[6] = 12 h, 10 µM, compound concentration 10 uM, replicate 2
[7] = 24 h, 1 µM, compound concentration 1 uM, replicate 1
[8] = 24 h, 1 µM, compound concentration 1 uM, replicate 2
[9] = 24 h, 10 µM, compound concentration 10 uM, replicate 1
[10] = 24 h, 10 µM, compound concentration 10 uM, replicate 2
[11] = 48 h, 1 µM, compound concentration 1 uM, replicate 1
[12] = 48 h, 1 µM, compound concentration 1 uM, replicate 2
[13] = 48 h, 10 µM, compound concentration 10 uM, replicate 1
[14] = 48 h, 10 µM, compound concentration 10 uM, replicate 2

CCc1cc2c(cc1CC)CC(NC[C@H](O)c1ccc(O)c3[nH]c(=O)ccc13)C2 [INDACATEROL]
Growth Rate ([1]; 0 h, replicate number 1, timepoint 0 hours): 1
Growth Rate ([1]; 6 h, replicate number 2, timepoint 6 hours): 1
Growth Rate ([1]; 12 h, replicate number 1, timepoint 12 hours): 1
Growth Rate ([1]; 12 h, replicate number 2, timepoint 12 hours): 0
Growth Rate ([1]; 18 h, replicate number 1, timepoint 18 hours): 0
Growth Rate ([1]; 24 h, replicate number 1, timepoint 24 hours): 0
Population Apoptotic (%) [2, 3]: 41%
Population Fragmented Nuclei (%) [2, 3]: 10%
Population Healthy Nuclei (%) [2, 3]: 76%
Population Hoechst High Intensity Objects (%) [2, 3]: 7%
Population Membrane Permeable-Phenotype (%) [2, 3]: 2%
Population Mitochondria Different-Phenotype (%) [2, 3]: 10%
Population Mitotic Cells (%) [2, 3]: 58%
Population Normal (%) [2, 3]: 92%
Population Pyknosed Nuclei (%) [2, 3]: 13%
Population Tubulin-Different-Phenotype (%) [2, 3]: 11%
Total Cell Count [2, 3]: 185
Population Apoptotic (%) [2, 4]: 33%
Population Fragmented Nuclei (%) [2, 4]: 3%
Population Healthy Nuclei (%) [2, 4]: 92%
Population Membrane Permeable-Phenotype (%) [2, 4]: 1%
Population Mitochondria Different-Phenotype (%) [2, 4]: 11%
Population Mitotic Cells (%) [2, 4]: 66%
Population Pyknosed Nuclei (%) [2, 4]: 4%
Population Tubulin-Different-Phenotype (%) [2, 4]: 14%
Total Cell Count [2, 4]: 71
Population Fragmented Nuclei (%) [2, 5]: 18%
Population Healthy Nuclei (%) [2, 5]: 54%
Population Hoechst High Intensity Objects (%) [2, 5]: 4%
Population Membrane Permeable-Phenotype (%) [2, 5]: 22%
Population Mitochondria Different-Phenotype (%) [2, 5]: 95%
Population Normal (%) [2, 5]: 95%
Population Pyknosed Nuclei (%) [2, 5]: 27%
Population Tubulin-Different-Phenotype (%) [2, 5]: 90%
Total Cell Count [2, 5]: 139
Population Apoptotic (%) [2, 6]: 68%
Population Fragmented Nuclei (%) [2, 6]: 15%
Population Healthy Nuclei (%) [2, 6]: 64%
Population Hoechst High Intensity Objects (%) [2, 6]: 6%
Population Membrane Permeable-Phenotype (%) [2, 6]: 23%
Population Mitochondria Different-Phenotype (%) [2, 6]: 98%
Population Mitotic Cells (%) [2, 6]: 31%
Population Normal (%) [2, 6]: 93%
Population Pyknosed Nuclei (%) [2, 6]: 19%
Population Tubulin-Different-Phenotype (%) [2, 6]: 88%
Total Cell Count [2, 6]: 71
Population Apoptotic (%) [2, 7]: 36%
Population Fragmented Nuclei (%) [2, 7]: 11%
Population Healthy Nuclei (%) [2, 7]: 74%
Population Hoechst High Intensity Objects (%) [2, 7]: 6%
Population Membrane Permeable-Phenotype (%) [2, 7]: 2%
Population Mitochondria Different-Phenotype (%) [2, 7]: 11%
Population Mitotic Cells (%) [2, 7]: 63%
Population Normal (%) [2, 7]: 93%
Population Pyknosed Nuclei (%) [2, 7]: 13%
Population Tubulin-Different-Phenotype (%) [2, 7]: 9%
Total Cell Count [2, 7]: 184
Population Apoptotic (%) [2, 8]: 14%
Population Fragmented Nuclei (%) [2, 8]: 4%
Population Healthy Nuclei (%) [2, 8]: 86%
Population Hoechst High Intensity Objects (%) [2, 8]: 3%
Population Membrane Permeable-Phenotype (%) [2, 8]: 0%
Population Mitochondria Different-Phenotype (%) [2, 8]: 10%
Population Mitotic Cells (%) [2, 8]: 85%
Population Normal (%) [2, 8]: 96%
Population Pyknosed Nuclei (%) [2, 8]: 9%
Population Tubulin-Different-Phenotype (%) [2, 8]: 12%
Total Cell Count [2, 8]: 73
Population Apoptotic (%) [2, 9]: 78%
Population Fragmented Nuclei (%) [2, 9]: 24%
Population Healthy Nuclei (%) [2, 9]: 43%
Population Hoechst High Intensity Objects (%) [2, 9]: 4%
Population Membrane Permeable-Phenotype (%) [2, 9]: 50%
Population Mitochondria Different-Phenotype (%) [2, 9]: 96%
Population Mitotic Cells (%) [2, 9]: 21%
Population Normal (%) [2, 9]: 95%
Population Pyknosed Nuclei (%) [2, 9]: 32%
Population Tubulin-Different-Phenotype (%) [2, 9]: 79%
Total Cell Count [2, 9]: 174
Population Apoptotic (%) [2, 10]: 89%
Population Fragmented Nuclei (%) [2, 10]: 11%
Population Healthy Nuclei (%) [2, 10]: 67%
Population Hoechst High Intensity Objects (%) [2, 10]: 6%
Population Membrane Permeable-Phenotype (%) [2, 10]: 59%
Population Mitochondria Different-Phenotype (%) [2, 10]: 100%
Population Mitotic Cells (%) [2, 10]: 10%
Population Normal (%) [2, 10]: 93%
Population Pyknosed Nuclei (%) [2, 10]: 20%
Population Tubulin-Different-Phenotype (%) [2, 10]: 86%
Total Cell Count [2, 10]: 78
Population Apoptotic (%) [2, 11]: 45%
Population Fragmented Nuclei (%) [2, 11]: 7%
Population Healthy Nuclei (%) [2, 11]: 78%
Population Hoechst High Intensity Objects (%) [2, 11]: 4%
Population Membrane Permeable-Phenotype (%) [2, 11]: 2%
Population Mitotic Cells (%) [2, 11]: 54%
Population Normal (%) [2, 11]: 95%
Population Pyknosed Nuclei (%) [2, 11]: 14%
Population Tubulin-Different-Phenotype (%) [2, 11]: 6%
Total Cell Count [2, 11]: 181
Population Apoptotic (%) [2, 12]: 0%
Population Fragmented Nuclei (%) [2, 12]: 6%
Population Healthy Nuclei (%) [2, 12]: 87%
Population Hoechst High Intensity Objects (%) [2, 12]: 5%
Population Membrane Permeable-Phenotype (%) [2, 12]: 8%
Population Mitochondria Different-Phenotype (%) [2, 12]: 12%
Population Mitotic Cells (%) [2, 12]: 100%
Population Normal (%) [2, 12]: 94%
Population Pyknosed Nuclei (%) [2, 12]: 5%
Population Tubulin-Different-Phenotype (%) [2, 12]: 11%
Total Cell Count [2, 12]: 69
Population Apoptotic (%) [2, 13]: 84%
Population Fragmented Nuclei (%) [2, 13]: 23%
Population Healthy Nuclei (%) [2, 13]: 30%
Population Hoechst High Intensity Objects (%) [2, 13]: 9%
Population Membrane Permeable-Phenotype (%) [2, 13]: 38%
Population Mitochondria Different-Phenotype (%) [2, 13]: 96%
Population Mitotic Cells (%) [2, 13]: 15%
Population Normal (%) [2, 13]: 90%
Population Pyknosed Nuclei (%) [2, 13]: 45%
Population Tubulin-Different-Phenotype (%) [2, 13]: 73%
Total Cell Count [2, 13]: 239
Population Apoptotic (%) [2, 14]: 73%
Population Fragmented Nuclei (%) [2, 14]: 9%
Population Healthy Nuclei (%) [2, 14]: 53%
Population Hoechst High Intensity Objects (%) [2, 14]: 16%
Population Membrane Permeable-Phenotype (%) [2, 14]: 49%
Population Mitochondria Different-Phenotype (%) [2, 14]: 100%
Population Mitotic Cells (%) [2, 14]: 26%
Population Normal (%) [2, 14]: 83%
Population Pyknosed Nuclei (%) [2, 14]: 37%
Population Tubulin-Different-Phenotype (%) [2, 14]: 67%
Total Cell Count [2, 14]: 122
